Laboratory results: ChEMBL document CHEMBL2417469, “Synthesis of novel analogs of 2-pyrazoline obtained from [(7-chloroquinolin-4-yl)amino]chalcones and hydrazine as potential antitumor and antimalarial agents” (Eur J Med Chem, 2013)

Key:
Assay type in all cases: functional
HOP-92 = experiment: Cytotoxicity against human HOP92 cells after 48 hrs by SRB assay; settings: HOP-92, 48 h
Method in brief: (§1)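 NCI 60-cell-line screen. Cells preincubated 24 h at 37 °C, 5% CO2; time-zero plates TCA-fixed. Compounds dissolved in DMSO and tested at five concentrations (100, 10, 1.0, 0.1, 0.01 µM) for 48 h continuous exposure. Adherent cells fixed with cold TCA (10% final), then SRB stained; absorbance at 515 nm. GI50, TGI and LC50 calculated from growth relative to time-zero and untreated controls.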

OVCAR-8 = experiment: Cytotoxicity against human OVCAR8 cells after 48 hrs by SRB assay; settings: OVCAR-8, 48 h; method in brief: as §1
SW-620 = experiment: Cytotoxicity against human SW620 cells after 48 hrs by SRB assay; settings: SW-620, 48 h
Method in brief: (§2)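 NCI 60-cell screen. Cells grew 24 h (37 °C, 5% CO2) before compound was added. Compounds were in DMSO and diluted in medium with gentamicin, then tested at five levels (100, 10, 1.0, 0.1, 0.01 µM) with 48 h continuous exposure. Adherent cells were fixed with TCA (10% final) and stained with 0.4% SRB, absorbance read at 515 nm. A time-zero plate was included. LC50 is the concentration giving 50% loss of protein relative to time zero.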

HCC 2998 = experiment: Cytotoxicity against human HCC2998 cells after 48 hrs by SRB assay; settings: HCC 2998, 48 h; method in brief: as §1
T47D = experiment: Cytotoxicity against human T47D cells after 48 hrs by SRB assay; method in brief: as §2
UACC-257 = experiment: Cytotoxicity against human UACC257 cells after 48 hrs by SRB assay; settings: UACC-257, 48 h; method in brief: as §2
SN12C = experiment: Cytotoxicity against human SN12C cells after 48 hrs by SRB assay; method in brief: as §1
RXF 393 = experiment: Cytotoxicity against human RXF393 cells after 48 hrs by SRB assay; settings: RXF 393, 48 h; method in brief: as §1
SNB-19 = experiment: Cytotoxicity against human SNB19 cells after 48 hrs by SRB assay; settings: SNB-19, 48 h; method in brief: as §2
SF-268 = experiment: Cytotoxicity against human SF268 cells after 48 hrs by SRB assay; settings: SF-268, 48 h; method in brief: as §1
K562 = experiment: Cytotoxicity against human K562 cells after 48 hrs by SRB assay; settings: K562, 48 h; method in brief: as §1
KM12 = experiment: Cytotoxicity against human KM12 cells after 48 hrs by SRB assay; settings: KM12, 48 h; method in brief: as §1
IGROV-1 = experiment: Cytotoxicity against human IGROV1 cells after 48 hrs by SRB assay; settings: IGROV-1, 48 h; method in brief: as §1
CAKI-1 = experiment: Cytotoxicity against human Caki1 cells after 48 hrs by SRB assay; settings: CAKI-1, 48 h; method in brief: as §1
A549 = experiment: Cytotoxicity against human A549/ATCC cells after 48 hrs by SRB assay; settings: A549, 48 h; for CC50: read-out: LC50 (the source's name); method in brief: as §1
SK-MEL-2 = experiment: Cytotoxicity against human SK-MEL-2 cells after 48 hrs by SRB assay; settings: SK-MEL-2, 48 h; method in brief: as §1
HT-29 = experiment: Cytotoxicity against human HT-29 cells after 48 hrs by SRB assay; settings: HT-29, 48 h; method in brief: as §1
HOP-62 = experiment: Cytotoxicity against human HOP62 cells after 48 hrs by SRB assay; settings: HOP-62, 48 h; method in brief: as §1
[1] = Cytotoxicity against human EKVX cells after 48 hrs by SRB assay; method in brief: as §1
UACC-62 = experiment: Cytotoxicity against human UACC62 cells after 48 hrs by SRB assay; settings: UACC-62, 48 h; for CC50: read-out: LC50 (the source's name); method in brief: as §2
LOX IMVI = experiment: Cytotoxicity against human LOXIMVI cells after 48 hrs by SRB assay; method in brief: as §1
SK-MEL-28 = experiment: Cytotoxicity against human SK-MEL-28 cells after 48 hrs by SRB assay; settings: SK-MEL-28, 48 h; for CC50: read-out: LC50 (the source's name); method in brief: as §1
RPMI-8226 = experiment: Cytotoxicity against human RPMI8226 cells after 48 hrs by SRB assay; settings: RPMI-8226, 48 h; method in brief: as §1
COLO 205 = experiment: Cytotoxicity against human COLO205 cells after 48 hrs by SRB assay; settings: COLO 205, 48 h; method in brief: as §1
NCI-H226 = experiment: Cytotoxicity against human NCI-H226 cells after 48 hrs by SRB assay; settings: NCI-H226, 48 h; method in brief: as §1

## O=CN1N=C(c2cccc(Nc3ccnc4cc(Cl)ccc34)c2)CC1c1ccccc1 (centres undefined)
HOP-92
  GI50: 210 nM
  LC50 (concentration killing 50% of cells): > 100000 nM
OVCAR-8
  GI50: 510 nM
  LC50 (50% net cell kill): 56000 nM
SW-620
  GI50: 350 nM
  LC50: > 100000 nM
HCC 2998
  GI50: 1220 nM
  LC50: > 100000 nM
T47D
  GI50: 340 nM
  LC50 (concentration giving 50% cell kill relative to time zero): > 100000 nM
UACC-257
  GI50: 330 nM
  LC50: > 100000 nM
SN12C
  GI50: 630 nM
  LC50 (50% net cell kill relative to time zero): > 100000 nM
RXF 393
  GI50: 390 nM
  LC50 (concentration killing 50% of cells): > 100000 nM
SNB-19
  GI50: 600 nM
  LC50: > 100000 nM
SF-268
  GI50: 1040 nM
  LC50: > 100000 nM
K562
  GI50: 260 nM
  LC50 (concentration killing 50% of cells): > 100000 nM
KM12
  GI50: 290 nM
  LC50 (concentration killing 50% of cells): > 100000 nM
IGROV-1
  GI50: 820 nM
  LC50 (concentration killing 50% of cells relative to time zero): > 100000 nM
CAKI-1
  GI50: 330 nM
  LC50: 35300 nM
A549
  GI50: 540 nM
  CC50: > 100000 nM
SK-MEL-2
  GI50: 260 nM
  LC50: > 100000 nM
HT-29
  GI50: 320 nM
  LC50: 4320 nM
HOP-62
  GI50: 510 nM
  LC50 (50% lethal concentration): > 100000 nM
[1]
  GI50: 950 nM
  LC50: > 100000 nM
UACC-62
  GI50: 530 nM
  CC50: > 100000 nM
LOX IMVI
  GI50: 450 nM
  LC50: 4230 nM
SK-MEL-28
  GI50: 760 nM
  CC50: > 100000 nM
RPMI-8226
  GI50: 490 nM
  LC50 (concentration killing 50% of cells): > 100000 nM
COLO 205
  GI50: 360 nM
  LC50: 7920 nM
NCI-H226
  GI50: 6910 nM
  LC50 (50% lethal concentration): > 100000 nM

## COc1ccc(C2CC(c3cccc(Nc4ccnc5cc(Cl)ccc45)c3)=NN2C=O)cc1 (centres undefined)
HOP-92
  GI50: > 100000 nM
  LC50 (concentration killing 50% of cells): > 100000 nM
OVCAR-8
  GI50: 950 nM
  LC50 (50% net cell kill): > 100000 nM
SW-620
  GI50: 360 nM
  LC50: > 100000 nM
HCC 2998
  GI50: 1320 nM
  LC50: > 100000 nM
T47D
  GI50: 530 nM
  LC50 (concentration giving 50% cell kill relative to time zero): > 100000 nM
UACC-257
  LC50: > 100000 nM
SN12C
  GI50: 780 nM
  LC50 (50% net cell kill relative to time zero): > 100000 nM
RXF 393
  GI50: 850 nM
  LC50 (concentration killing 50% of cells): > 100000 nM
SNB-19
  GI50: 870 nM
  LC50: > 100000 nM
SF-268
  GI50: 2560 nM
  LC50: > 100000 nM
K562
  GI50: 290 nM
  LC50 (concentration killing 50% of cells): > 100000 nM
KM12
  GI50: 440 nM
  LC50 (concentration killing 50% of cells): > 100000 nM
IGROV-1
  GI50: 1440 nM
  LC50 (concentration killing 50% of cells relative to time zero): > 100000 nM
CAKI-1
  GI50: 330 nM
  LC50: 100000 nM
A549
  GI50: 570 nM
  CC50: > 100000 nM
SK-MEL-2
  GI50: 490 nM
  LC50: > 100000 nM
HT-29
  GI50: 340 nM
  LC50: > 100000 nM
HOP-62
  GI50: 660 nM
  LC50 (50% lethal concentration): > 100000 nM
[1]
  GI50: 640 nM
  LC50: > 100000 nM
UACC-62
  GI50: 670 nM
  CC50: > 100000 nM
LOX IMVI
  GI50: 580 nM
  LC50: 6700 nM
SK-MEL-28
  GI50: 960 nM
  CC50: > 100000 nM
RPMI-8226
  GI50: 16700 nM
  LC50 (concentration killing 50% of cells): > 100000 nM
COLO 205
  GI50: 450 nM
  LC50: 13900 nM
NCI-H226
  GI50: 41600 nM
  LC50 (50% lethal concentration): > 100000 nM
